The nature of series [1]: Compound was tested for the half life time period in dog jejunum. In kind it is ADME, organism-based, Canis lupus familiaris. Put shortly:
(§1)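 Jejunum (fresh-frozen animal tissue or unused human transplant tissue) was homogenized in pH 7.2 modified Ringer's buffer, spun at 9000g, and the supernatant kept. Compound was added from DMSO at 100 μM starting concentration and incubated at 37 °C, sampled at intervals. Samples were acetonitrile-quenched and parent measured by RP-HPLC to give the half-life.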

The nature of series [2]: Compound was tested for in vivo bioavailability in monkey. In kind it is ADME, organism-based. The note with it: simiiformes, read-out: Bioavailabiility. Put shortly: (§2)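 Fasted rats, beagle dogs or cynomolgus monkeys were dosed orally at 20 mg/kg (one compound at 10 mg/kg) or iv at 5 mg/kg. Vehicles were mainly 0.05% lactic acid in water (oral) or 5% dextrose/0.05% lactic acid (iv). Blood was drawn at intervals, extracted with toluene/hexane (9:1) containing internal standard, and parent quantified by reverse-phase HPLC.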

A short description of series [3]: Human tissue stability for the compound was determined by its half life time period in human blood. The series is classed as ADME, organism-based.
A short description of series [4]: Compound was tested for half life time period in hamster blood. The series is classed as ADME, organism-based. Particulars: cricetinae. The gist of the method: (§3)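 Fresh heparinized blood from rats, hamsters, beagle dogs and cynomolgus monkeys was used within 4 h of collection. Compound was added from DMSO to a starting concentration of 100 μM and incubated at 37 °C with sampling at intervals. Samples were quenched with acetonitrile/TFA and the supernatant assayed by reverse-phase HPLC for loss of parent, giving the half-life. Control incubations were run with each assay.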

Series [5] is described as follows: Compound was tested for half life time period in hamster liver S9. The series is classed as ADME, S9 fraction. Particulars: cricetinae. Put shortly:
(§4)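 Liver S9 was prepared by homogenizing in 50 mM Na/K phosphate/KCl buffer and spinning at 9000g for 20 min. S9 was used at 8 mg/mL protein with an NADPH-generating system and preincubated 5 min at 37 °C. Compound was added from DMSO at 100 μM starting concentration and incubated at 37 °C. Parent disappearance was followed by RP-HPLC over time to give the half-life.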

The nature of series [6]: Compound was tested for the half life time period in rat jejunum. The series is classed as ADME, organism-based. Put shortly: as §1
Series [7] can be described thus: Compound was tested for in vivo bioavailability in rat. The note with it: read-out: Bioavailabiility. The series is classed as ADME, organism-based. The gist of the method: as §2
A short description of series [8]: Compound was tested for half life time period in hamster jejunum. In kind it is ADME, organism-based. The note with it: cricetinae. Put shortly: as §1
Series [9] can be described thus: Compound was tested for in vivo bioavailability in hamsters. The note with it: cricetinae, read-out: Bioavailabiility. In kind it is ADME, organism-based.
Series [10] is described as follows: Compound was tested for the half life time period in monkey jejunum. The series is classed as ADME, tissue-based. Particulars: simiiformes. The gist of the method: as §1
Series [11] in a line: Oral bioavailability in Beagle dogs at oral dose of 20 mg/kg and an intravenous dose of 5 mg/kg was administered. The note with it: dog, in vivo, read-out: BA. In kind it is ADME, organism-based, Canis lupus familiaris. The gist of the method:
as §2

Series [12] is described as follows: Compound was tested for the half life time period in monkey blood. The series is classed as ADME, tissue-based. The note with it: simiiformes. The gist of the method: as §3
A short description of series [13]: Maximum plasma concentration in Beagle dogs at oral dose of 20 mg/kg and an intravenous dose of 5 mg/kg was administered. The series is classed as ADME, organism-based, Canis lupus familiaris. The note with it: dog. Put shortly:
as §2

Series [14] can be described thus: Compound was tested for the half life time period in rat liver S9. In kind it is ADME, S9 fraction. The gist of the method: as §4
The subject of series [15] is Cricetinae gen. sp. Description: Compound was tested for effective dose required for the inhibition of human leukocyte elastase in the HLE-induced hamster hemorrhage model. In kind it is functional, Cricetulus griseus.
A short description of series [16]: Human tissue stability for the compound was determined by its half life time period in human jejunum. In kind it is ADME, organism-based. The gist of the method: as §1
The target in a further series is T1, Neutrophil elastase (Homo sapiens, UniProt P08246).
T1 sequence (P08246 whole entry): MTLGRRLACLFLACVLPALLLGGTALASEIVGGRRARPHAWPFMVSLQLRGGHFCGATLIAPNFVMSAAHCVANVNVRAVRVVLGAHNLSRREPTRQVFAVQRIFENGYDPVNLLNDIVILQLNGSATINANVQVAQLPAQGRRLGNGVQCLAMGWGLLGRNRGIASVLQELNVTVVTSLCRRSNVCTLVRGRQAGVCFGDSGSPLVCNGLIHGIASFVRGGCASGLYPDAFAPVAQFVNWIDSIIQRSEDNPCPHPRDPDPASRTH
Description: Potency of inhibition against human leukocyte elastase (HLE) expressed as an apparent binding constant.

A short description of series [17]: Compound was tested for the half life time period in dog liver S9. In kind it is ADME, Canis lupus familiaris, S9 fraction. Put shortly:
as §4

Series [18] is described as follows: Compound was tested for the half life time period in dog blood. In kind it is ADME, organism-based, Canis lupus familiaris. Put shortly:
as §3

Series [19] can be described thus: Human tissue stability for the compound was determined by its half life time period in human liver. The series is classed as ADME, organism-based. Put shortly:
as §4

A short description of series [20]: Compound was tested for the half life time period in rat blood. The series is classed as ADME, organism-based. Put shortly:
as §3

The nature of series [21]: Compound was tested for the half life time period in monkey liver S9. The note with it: simiiformes. In kind it is ADME, subcellular, S9 fraction. The gist of the method:
as §4

Series [22] can be described thus: Compound was tested for in vivo bioavailability in dog. The series is classed as ADME, organism-based, Canis lupus familiaris. The note with it: read-out: Bioavailabiility. The gist of the method:
as §2

The nature of series [23]: Compound was tested for plasma concentration in Beagle dogs at oral dose of 20 mg/kg and an intravenous dose of 5 mg/kg was administered. The series is classed as ADME, organism-based, Canis lupus familiaris. Particulars: dog. The gist of the method:
as §2

In series [24] the test system is Cricetinae gen. sp. Description: Inhibitory activity was determined against HLE-induced hamster hemorrhage model by intravenous administration at a dose of 1 mg/kg. The series is classed as functional, Cricetulus griseus.
Series [25] relates to Cricetinae gen. sp. Kind of series: Effective dose required for the inhibition of human leukocyte elastase in the HLE-induced hamster hemorrhage model. In kind it is functional, Cricetulus griseus.

Structures are written as SMILES. Bounds are passed on as bounds.

`COc1cc(C(C)C)c2c(c1)S(=O)(=O)N(COC(=O)c1c(Cl)ccc(OCCN3CCOCC3)c1Cl)C2=O`: the half-life – broadly, the time needed for the level to fall by half in the phase considered – in [1] was 394 min; in [3] it was 36 min; in series [4] it was 259 min; in series [5], less than 5 min; in series [6], 60.8 min; in series [8], 1.3 min. Further, the half-life stood at 32.3 min in [10]; 57.2 min in series [12]; 12.4 min in [14]; 170 min in [16]; 30.2 min in series [17]; 90 min in [18]. Besides, the half-life in [19] came to 37.3 min; in [20] it was 6 min; in series [21], 2.9 min; in series [23] it was 137 min. Besides, the bioavailability in [2] is less than 1%; in series [7], 1%; in series [9], less than 3%; in [11], 21%; in [22] it was 21%. In addition, the highest concentration (Cmax) – broadly, the peak of the concentration-time curve – in series [13] amounted to 1200 ng/mL. Also, the ED50 (commonly the dose that gives a 50% effect, or the effect in half of the subjects) with Cricetinae gen. sp. [15] is 3 mg/kg. Further, at Neutrophil elastase, the Ki is 0.013 nM.
For the compound `CC(C)c1cc(O)cc2c1C(=O)N(COC(=O)c1c(Cl)ccc(S(=O)(=O)N3CCN(C)CC3)c1Cl)S2(=O)=O`, the half-life in [3] was more than 1200 min; in series [16], 113 min; in series [19], 40.2 min; in [23], 23 min. The bioavailability in [11] was 8%. For the same compound, in [13], the Cmax was 220 ng/mL. Also, on Neutrophil elastase, the Ki is 0.2 nM.
For `CC(C)c1cccc2c1C(=O)N(COC(=O)c1c(Cl)ccc(OCCN3CCOCC3)c1Cl)S2(=O)=O`, the half-life came to 20 min in [3], 13 min in series [16] and 4.9 min in [19]. In addition, the inhibition in vivo (as a rule, the drop in the measured response relative to a control, in per cent) at 1 mg/kg in the series with Cricetinae gen. sp. [24] stood at 87%. Moreover, the Ki on Neutrophil elastase amounted to 0.008 nM.
For the compound `COc1cc(C(C)C)c2c(c1)S(=O)(=O)N(COC(=O)c1c(Cl)ccc(OCC(=O)O)c1Cl)C2=O`, in series [3], the half-life is less than 15 min. Besides, the Ki at Neutrophil elastase is 0.011 nM.
In the case of `COc1cc(C(C)C)c2c(c1)S(=O)(=O)N(COC(=O)c1c(Cl)ccc(S(=O)(=O)N(C)CCN(C)C)c1Cl)C2=O`, the half-life in series [3] amounted to 130 min; in series [16], 80 min; in series [19] it was 23.9 min; in series [23] it was 74 min. Moreover, the bioavailability in series [11] was 14%. The compound also showed a Cmax in series [13] of 300 ng/mL. Further, at Neutrophil elastase, the Ki is 0.013 nM.
On to `COc1cc(C(C)C)c2c(c1)S(=O)(=O)N(COC(=O)c1c(Cl)ccc(S(=O)(=O)N3CCN(C)CC3)c1Cl)C2=O`, for which the half-life in series [3] is 90 min; in series [16], 99 min; in series [19], 28.9 min; in series [23] it was 78 min. Also, in [11], the bioavailability was determined as 21%. In addition, the highest level in [13] (Cmax) was 390 ng/mL. The Ki at Neutrophil elastase turned out to be 0.011 nM.
`COc1cc(C(C)C)c2c(c1)S(=O)(=O)N(COC(=O)c1c(Cl)ccc(OCCN3CCCC3)c1Cl)C2=O`: the half-life in [3] was 110 min; in series [16] it was 218 min; in [19], 110 min; in [23], 432 min. This compound also yielded an ED50 in the series with Cricetinae gen. sp. [25] of 1 mg/kg. Also, the bioavailability in [11] came to 46%. Moreover, the Cmax in series [13] is 325 ng/mL. For the same compound, the Ki on Neutrophil elastase turned out to be 0.014 nM.
In series [3], `O=C1c2ccccc2S(=O)(=O)N1CSc1nnnn1-c1ccccc1` had a half-life of less than 5 min.
